High-throughput results (PubChem)
Hck-Nef inh: inhibitors of Nef-activated human Hck kinase, primary screen, biochemical, Z-Lyte FRET, 384-well, Hck-YEEI. Recombinant Hck-YEEI plus Nef, Z-Lyte FRET kinase assay. Tyrosine-protein kinase HCK (Homo sapiens), P08631. inhibition, % at 20 µM. actives 0.68% (n = 220,000);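 active = Hck-Nef kinase inhibition above about 50%, limit read from the data; inactive = inhibition below that limit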
Runt-CBFb FRET: inhibitors of RUNX1 Runt–CBFb binding, primary screen, biochemical, FRET, Cerulean-Runt, Venus-CBFb, uHTS; inhibition, % at 20 µM; Cerulean-Runt/Venus-CBFb FRET ratio 530/480, 1 h; actives 0.46% (n = 220,000); Runt-related transcription factor 1 (Homo sapiens) + Core-binding factor subunit beta …;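 active = inhibition over about 50% at 20 µM in the single-dose screen, limit read from the data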
Target sequence (Q01196 whole entry, looked up): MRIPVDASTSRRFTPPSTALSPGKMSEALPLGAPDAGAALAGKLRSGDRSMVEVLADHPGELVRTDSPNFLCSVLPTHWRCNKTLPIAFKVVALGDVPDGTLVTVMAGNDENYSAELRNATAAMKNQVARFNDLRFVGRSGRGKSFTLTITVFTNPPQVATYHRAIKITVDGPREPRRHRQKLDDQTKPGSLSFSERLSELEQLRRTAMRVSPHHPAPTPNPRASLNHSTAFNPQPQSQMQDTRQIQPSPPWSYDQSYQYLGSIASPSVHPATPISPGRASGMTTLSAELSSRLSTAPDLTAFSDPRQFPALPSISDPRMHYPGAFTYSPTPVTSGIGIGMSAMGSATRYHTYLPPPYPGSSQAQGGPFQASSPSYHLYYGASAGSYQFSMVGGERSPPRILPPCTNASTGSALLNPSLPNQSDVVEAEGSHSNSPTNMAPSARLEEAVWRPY
Target sequence (Q13951 whole entry, looked up): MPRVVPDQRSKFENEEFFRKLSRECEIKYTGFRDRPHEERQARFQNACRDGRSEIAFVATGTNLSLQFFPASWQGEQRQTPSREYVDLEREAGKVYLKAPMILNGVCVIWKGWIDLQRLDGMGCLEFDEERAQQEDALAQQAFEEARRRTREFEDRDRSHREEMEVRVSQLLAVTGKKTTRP
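Reagent – Venus-CBFb binding partner, 100 nM · Assay system – Cerulean-tagged RUNX1 Runt domain (FRET donor) fusion protein · Input – 100 nM per protein · Incubation – two 1 h room-temperature incubations shielded from light · Measured by – FRET fluorescence · Medium – Tris buffer pH 7.5 with salts and BSA · Benchmarks – unlabeled CBFb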
RanGTP-Impb inh: inhibitors of RanGTP-importin-beta interaction, primary screen, biochemical, FRET, CFP-Ran, YFP-importin-beta, homogeneous. actives 1.1% (n = 300,000). cell-free CFP-Ran/YFP-importin-beta FRET ratio. inhibition, % (concentration not given with the values). Ran GTPase (GTP-bound) - importin-beta complex;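 active = more than half of the replicate wells show a fall in the fluorescence ratio signal beyond about 16%, limit read from the data, passing the limit was not always enough; inconclusive = exactly half of the replicate wells pass the set limit; inactive = fewer than half of replicates pass the limit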
Runt-SMMHC FRET: inhibitors of RUNX1 Runt–CBFb-SMMHC binding, primary screen, biochemical, FRET, Cerulean-Runt, Venus-CBFb-SMMHC, uHTS; Runt-related transcription factor 1 (Homo sapiens) + Core-binding factor subunit beta …; Cerulean-Runt/Venus-CBFb-SMMHC FRET ratio 530/480, 1 h; inhibition, % at 20 µM; actives 0.74% (n = 220,000); AID 1434, 2008;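 active = mean inhibition across duplicate retests at 20 µM reaching about 50%, limit read from the data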;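 note: inhibitors lower the FRET ratio by blocking Runt binding to CBFb-SMMHC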
Large screens that a line does not name were inactive. Sampled rows, rich in hits. Any-hit rate of the full collection: about 1.7%.

CSc1nc(NCC(C)C)c2c3c(sc2n1)CN(C)CC3	RanGTP-Impb inh 17
O=C(NNc1cc(N2CCOCC2)nc(N2CCOCC2)n1)C12CC3CC(CC(C3)C1)C2	RanGTP-Impb inh 57
CCCCCCOC(=O)C(C#N)c1nc2ccccc2nc1N1CCN(CC)CC1 (centres undefined)	none
CCOC(=O)C1=C(C)NC(C)=C(C(=O)OCC)C1c1cccc(C)n1	none
CCOC(=O)C1CCCN(c2nc3ccccc3nc2C(C#N)C(=O)NCc2ccccc2)C1 (centres undefined)	none
COc1cc2ncnc(NCc3ccccc3Cl)c2cc1OC	Hck-Nef inh 74
O=C(NN1CC(=O)N(c2cc(Cl)cc(Cl)c2)CC1=O)c1cccs1	none
COc1ccc(-n2c(NC(=O)c3ccco3)c(C#N)c3nc4ccccc4nc32)cc1	RanGTP-Impb inh 128
Cc1ccc(S(=O)(=O)C(C#N)c2nc3ccccc3nc2N2CCCC2)cc1 (centres undefined)	none
COc1cc2c3nnc(-c4ccccc4)c-3cn(Cc3ccc(F)cc3)c2cc1OC	RanGTP-Impb inh 34.8
Cc1cccc2cc3c(NC(=O)c4ccccn4)nn(C)c3nc12	Runt-CBFb FRET 57, RanGTP-Impb inh 35
COc1ccc(Cn2nnc3c(=O)[nH]c(C4CCN(S(=O)(=O)c5ccc(C)cc5)CC4)nc32)cc1	none (no result: Hck-Nef inh, Runt-CBFb FRET, Runt-SMMHC FRET)
O=c1cc(-c2ccccc2)oc2ccc(O)cc12	none
CCN(CC)Cc1c(C(=O)N/N=C/c2c(Cl)cccc2Cl)nnn1-c1nonc1N	none (no result: Hck-Nef inh, Runt-CBFb FRET, Runt-SMMHC FRET)
CCn1nc(NC(=O)c2ccncc2)c2cc3cc(C)ccc3nc21	none
Cc1ccc2c(cnn2C(=O)CCCC(=O)NCc2ccc(Cl)cc2)c1	RanGTP-Impb inh 26 (no result: Hck-Nef inh, Runt-CBFb FRET, Runt-SMMHC FRET)
COc1cccc2c(=O)c3ccoc3n(C)c12	none
CCC(CC)c1nnc(NC(=O)C2COc3ccccc3O2)s1 (centres undefined)	RanGTP-Impb inh 21
N#CC(c1nc2ccccc2nc1N1CCOCC1)S(=O)(=O)c1ccccc1 (centres undefined)	RanGTP-Impb inh 16
CC(CC(F)(F)F)N1CCC(n2nccc2NC(=O)CCCc2ccccc2)CC1 (centres undefined)	RanGTP-Impb inh 57 (no result: Hck-Nef inh, Runt-CBFb FRET, Runt-SMMHC FRET)
Nc1cccc2c1C(=O)N(C(=O)c1cccc(S(=O)(=O)N3CCCC3)c1)C2=O	Runt-SMMHC FRET 62
COCCn1c(=NC(=O)CSCC(=O)N2CCOCC2)sc2cc(C)ccc21	none (no result: Hck-Nef inh, Runt-CBFb FRET, Runt-SMMHC FRET)
CCCc1cc(C(=O)Nc2cc(C)ccc2O)no1	none (no result: Hck-Nef inh, Runt-CBFb FRET, Runt-SMMHC FRET)
CCc1ccc(N2CC(C(=O)N/N=C/c3ccccc3)CC2=O)cc1 (centres undefined)	none (no result: Hck-Nef inh, Runt-CBFb FRET, Runt-SMMHC FRET)
CCC(=O)Nc1nn(CC(C)C)c2nc3ccc(C)cc3cc12	RanGTP-Impb inh 24 (no result: Hck-Nef inh, Runt-CBFb FRET, Runt-SMMHC FRET)
CCOC(=O)N1CCN(C(=O)c2cc3c(=O)n4cccc(C)c4nc3s2)CC1	none (no result: Hck-Nef inh, Runt-CBFb FRET, Runt-SMMHC FRET)
Nc1c(C(=O)NC2CCCCC2)c2nc3ccccc3nc2n1/N=C/c1ccco1	Runt-SMMHC FRET 52 (no result: Hck-Nef inh, RanGTP-Impb inh)
FC(F)(F)c1cccc(Cc2noc(CN3CCC(c4ccncc4)CC3)n2)c1	none
O=C(c1ccco1)[C@@H]1[C@@H]2C(=O)N(c3ccc(Br)cc3)C(=O)[C@@H]2C2c3ccccc3C=CN21 (some centres undefined)	none (no result: RanGTP-Impb inh)
N#Cc1c(NC(=O)CSc2ncc(-c3ccccc3)n2CC2CCCO2)sc2c1CCCC2 (centres undefined)	Runt-SMMHC FRET 73
COc1ccccc1C(=O)NCCC(=O)NCCCSc1ccccc1	none (no result: Hck-Nef inh, Runt-CBFb FRET, Runt-SMMHC FRET)
COc1cccc2c(=O)c3c(cnn3C)n(C)c12	Hck-Nef inh 88, RanGTP-Impb inh 126, Runt-SMMHC FRET 62
Cc1ccc(NC(=O)c2cc3ccccc3oc2=N)cc1	none (no result: Hck-Nef inh, Runt-CBFb FRET, Runt-SMMHC FRET)
Cc1onc(-c2ccc(Cl)cc2Cl)c1C(=O)/C=C/N(C)C	none
CCOC(=O)C1=C(C)NC2=C(C(=O)CC(C)(C)C2)C1c1cccc(C)n1 (centres undefined)	RanGTP-Impb inh inconclusive, Runt-SMMHC FRET 88
COc1ccc(-c2nn(-c3ccccc3)cc2C2CC(c3cccs3)=NN2C(=O)CCC(=O)O)cc1 (centres undefined)	none
COc1ccc(C(=O)Nc2ccc(NC(=O)c3ccco3)cc2)cc1	none (no result: Hck-Nef inh, Runt-CBFb FRET, Runt-SMMHC FRET)
CCn1cc(C2C(C(=O)Nc3cc(C)ccn3)=C(C)NC3=C2C(=O)CC(C)(C)C3)c(C)n1 (centres undefined)	Runt-SMMHC FRET 69
Cc1cc(N=Cc2c(O)n(-c3ccc(C)c(C)c3)c(=O)c3ccccc23)no1	none (no result: RanGTP-Impb inh)
O=C(NCc1ccco1)c1cnn2c(C(F)F)cc(-c3ccccc3)nc12	RanGTP-Impb inh 32
O=C(CSc1nc(=O)n(Cc2ccccn2)c2c1CCC2)Nc1ccc(F)cc1F	none (no result: Hck-Nef inh, Runt-CBFb FRET, Runt-SMMHC FRET)
Cc1n[nH]c(=O)c2c(NC(=O)CSc3nnc(C4CC4)n3C)oc(C)c12	none (no result: Hck-Nef inh, Runt-CBFb FRET, Runt-SMMHC FRET)
Nc1cccc2c1C(=O)N(C(=O)/C=C/c1cccc(F)c1)C2=O	RanGTP-Impb inh 27, Runt-SMMHC FRET 90
Cc1cc(C)c2c(=O)n(CC(=O)Nc3ccc(Cl)cc3)sc2n1	none
Cc1ccc(-n2c(C)nc3c(cnn3-c3ccc(C)c(C)c3)c2=O)cc1C	RanGTP-Impb inh 30
O=C(Nc1ccc(N2CCCC2)cc1)c1cc([N+](=O)[O-])ccc1N1CCOCC1	none (no result: Hck-Nef inh, Runt-CBFb FRET, Runt-SMMHC FRET)
CC1=C(C(=O)OCC2CCCO2)C(c2ccc(C)cc2)C2=C(CC(C)(C)CC2=O)N1 (centres undefined)	Runt-SMMHC FRET 56
COc1ccc(Cc2nc3ccc(C(=O)N4CCN(C)C(C)C4)cc3o2)cc1OC (centres undefined)	none (no result: Hck-Nef inh, Runt-CBFb FRET, Runt-SMMHC FRET)
CCOc1cc(/C=C2\CCCc3c2nc2ccccc2c3C(=O)O)ccc1OC	RanGTP-Impb inh 47 (no result: Hck-Nef inh, Runt-CBFb FRET, Runt-SMMHC FRET)
CC1(C)c2[nH]c3ccccc3c2C[C@H]2C(=O)N(CCCCCO)CC(=O)N21	none (no result: Hck-Nef inh, Runt-CBFb FRET, Runt-SMMHC FRET)
CCn1cc(C2C3=C(CC(C)(C)CC3=O)N(c3ccccc3)C3=C2C(=O)CC(C)(C)C3)c(C)n1	RanGTP-Impb inh inconclusive, Runt-SMMHC FRET 82
CCC(OCC(O)CN1CCN(CCN2C(=O)c3cccc4cccc(c34)C2=O)CC1)c1ccccc1 (centres undefined)	RanGTP-Impb inh 29.9
O=C(CSc1cn[nH]n1)Nc1ccccc1C(F)(F)F	none (no result: Hck-Nef inh, Runt-CBFb FRET, Runt-SMMHC FRET)
CNC(=O)c1c(NC(=O)c2ccco2)sc2c1CCC2	none (no result: Hck-Nef inh, Runt-CBFb FRET, Runt-SMMHC FRET)
N#CC(C(=O)OC1CCCCC1)c1nc2ccccc2nc1N1CCCCC1 (centres undefined)	RanGTP-Impb inh 17
O=C(NCCS(=O)(=O)NC1CCCC1)c1ccc(F)cc1	none (no result: Hck-Nef inh, Runt-CBFb FRET, Runt-SMMHC FRET)
Cc1ccc(-n2c(C)nc3c(cnn3-c3ccc(F)cc3)c2=O)cc1C	none
Cc1cc(N2C(=O)C(=O)/C(=C(/O)c3ccccc3)C2c2cccs2)no1 (centres undefined)	none
Cc1cc(C)c2c(NC(=O)CCl)nn(C)c2n1	none
O=C(Nc1nccs1)c1ccccc1N=Cc1ccccc1	Runt-SMMHC FRET 58
